Results as given in paper PMC5743405 (International Journal of Oncology, 2017).
“Also recorded” adds a separate entry of the source.

What was measured:
[1] = system: GPCR receptors; experiment: PathHunter β-arrestin gpcrMAX panel, antagonist mode; format: cell-based; conditions: summary of Table II
In short: (§1)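 GPCR-ED fusion and β-arrestin-EA fusion; arrestin recruitment restores β-galactosidase, read by chemiluminescence. Antagonist mode uses EC80 agonist challenge. % inhibition = 100 × (1 − (test − vehicle RLU)/(EC80 control − vehicle RLU)). Hit requires >35% inhibition and mean RLU below EC80 RLU − 3 × EC80 SD.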

[2] = system: ADCYAP1R1; experiment: PathHunter β-arrestin; format: cell-based; conditions: 6 μM
In short: (§2)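 β-Arrestin recruitment assay: the enzyme acceptor is fused to β-arrestin and the ED fragment to the GPCR. Recruitment restores β-galactosidase, read by chemiluminescence. % activity = 100% × (test − vehicle)/(max control ligand − vehicle). % inhibition = 100% × (1 − (test − vehicle)/(EC80 control − vehicle)). An agonist hit needs >30% activity and RLU > baseline + 3×SD. An antagonist hit needs >35% inhibition and RLU < EC80 RLU − 3×SD.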

[3] = system: AGTRL1; experiment: PathHunter β-arrestin; format: cell-based; conditions: agonist mode, 6 μM
In short: as §2

[4] = system: CALCR-RAMP3; experiment: PathHunter β-arrestin; format: cell-based; conditions: antagonist mode, 6 μM
In short: as §2

[5] = system: CCKAR; experiment: PathHunter β-arrestin; format: cell-based; conditions: antagonist mode, 6 μM
In short: as §2

[6] = system: CCR8; experiment: PathHunter β-arrestin; format: cell-based; conditions: antagonist mode, 6 μM
In short: (§3)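 Engineered cells express the receptor fused to one β-galactosidase fragment (ED) and β-arrestin fused to the complementing fragment (EA). Receptor activation recruits β-arrestin, which restores enzyme activity, and this is read by chemiluminescence (RLU). Agonist % activity is 100% × (test − vehicle)/(maximal control ligand − vehicle). Antagonist mode is challenged with an EC80 control agonist, and % inhibition is 100% × (1 − (test − vehicle)/(EC80 − vehicle)). Hits require >30% activity or >35% inhibition, plus a 3×SD RLU margin.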

[7] = system: CHRM5; experiment: PathHunter β-arrestin; format: cell-based; conditions: 6 μM
In short: as §3

[8] = system: CNR1; experiment: PathHunter β-arrestin; format: cell-based; conditions: antagonist mode, 6 μM
In short: as §3

[9] = system: CXCR2; experiment: PathHunter β-arrestin; format: cell-based; conditions: 6 μM
In short: as §3

[10] = system: EBI2; experiment: PathHunter β-arrestin; format: cell-based; conditions: antagonist mode, 6 μM
In short: as §3

[11] = system: EDG7; experiment: PathHunter β-arrestin; format: cell-based; conditions: antagonist mode, 6 μM
In short: as §3

[12] = system: F2R; experiment: PathHunter β-arrestin; format: cell-based; conditions: agonist mode, 6 μM
In short: as §3

[13] = system: GALR2; experiment: PathHunter β-arrestin; format: cell-based; conditions: agonist mode, 6 μM
In short: as §3

[14] = system: GPR1; experiment: PathHunter β-arrestin; format: cell-based; conditions: antagonist mode, 6 μM
In short: (§4)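 Vendor-run (DiscoveRx) PathHunter enzyme fragment complementation. β-Arrestin carries the EA fragment and the receptor carries ED; recruitment restores β-gal activity, read by chemiluminescence (RLU). Agonist % activity = vehicle-subtracted RLU relative to max control ligand (gpcrMAX) or to vehicle (orphanMAX). Antagonist % inhibition = 100% × (1 − vehicle-subtracted sample RLU / vehicle-subtracted EC80 agonist control RLU).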

[15] = system: GPR109A; experiment: PathHunter β-arrestin; format: cell-based; conditions: antagonist mode, 6 μM
In short: as §4

[16] = system: HRH2; experiment: PathHunter β-arrestin; format: cell-based; conditions: 6 μM
In short: as §4

[17] = system: HTR1E; experiment: PathHunter β-arrestin; format: cell-based; conditions: 6 μM
In short: as §4

[18] = system: HTR2A; experiment: PathHunter β-arrestin; format: cell-based; conditions: 6 μM
In short: as §4

[19] = system: NPY2R; experiment: PathHunter β-arrestin; format: cell-based; conditions: antagonist mode, 6 μM
In short: as §4

[20] = system: OPRK1; experiment: PathHunter β-arrestin; format: cell-based; conditions: antagonist mode, 6 μM
In short: as §1

[21] = system: P2RY11; experiment: PathHunter β-arrestin; format: cell-based; conditions: 6 μM
In short: (§5)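 β-Arrestin recruitment to GPCR read by β-galactosidase fragment complementation and chemiluminescence. Agonist: % = 100 × (test − vehicle)/(max control ligand − vehicle), hit at >30% and RLU > baseline + 3 SD. Antagonist, against EC80 agonist: % inhibition = 100 × (1 − (test − vehicle)/(EC80 − vehicle)), hit at >35% and RLU < EC80 − 3 SD.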

[22] = system: P2RY6; experiment: PathHunter β-arrestin; format: cell-based; conditions: antagonist mode, 6 μM
In short: as §1

[23] = system: PRLHR; experiment: PathHunter β-arrestin; format: cell-based; conditions: antagonist mode, 6 μM
[24] = system: PROKR1; experiment: PathHunter β-arrestin; format: cell-based; conditions: 6 μM
In short: as §5

[25] = system: SSTR1; experiment: PathHunter β-arrestin; format: cell-based; conditions: agonist mode, 6 μM
[26] = system: TACR1; experiment: PathHunter β-arrestin; format: cell-based; conditions: 6 μM
In short: as §5

[27] = system: UTR2; experiment: PathHunter β-arrestin; format: cell-based; conditions: 6 μM
In short: as §5

[28] = system: nuclear receptor; experiment: PathHunter NHR assays, nhrMAX panel, agonist mode; format: cell-based; conditions: summary of Table IV
In short: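 Enzyme fragment complementation: a ligand-activated NHR moves to the nucleus and recruits a steroid receptor co-activator peptide fusion, restoring β-galactosidase, read by chemiluminescence. Agonist interaction measured over 6 h. Hit requires >30% activity and mean RLU above baseline RLU + 3 × baseline SD.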

[29] = system: nuclear receptor; experiment: PathHunter NHR assays, nhrMAX panel, antagonist mode; format: cell-based; conditions: summary of Table IV
In short: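 Enzyme fragment complementation: NHR nuclear recruitment of a co-activator peptide fusion restores β-galactosidase, read by chemiluminescence. Test compound preincubated 1 h before agonist challenge. % inhibition = 100 × (1 − (test − vehicle RLU)/(EC80 control − vehicle RLU)). Hit requires >35% inhibition and mean RLU below EC80 RLU − 3 × EC80 SD.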

[30] = system: MUC5B; experiment: RT2 qPCR primer assay, JJ012 cells; format: cell-based, human; conditions: 1 μg/ml PRP-1; heat map, vs nontreated control, technical triplicates
In short: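 RNA extracted from treated and control JJ012 cells, checked by spectrophotometry and reverse transcribed. SYBR Green qPCR with custom primer assays on three samples in technical triplicates. Ct normalized to the average of GAPDH and ACTB. Fold change vs control by 2^−ΔΔCt, shown as a heat map of average Ct.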

Proline rich polypeptide 1 [PRP-1]
GPCR coupling, antagonist mode [1]: no indication that PRP-1 was G protein coupled
% Activity ([2]; agonist mode): 1%
% Inhibition ([2]; antagonist mode): −6%
% Activity [3]: 1%
% Inhibition [4]: −8%
% Inhibition [5]: −3%
% Inhibition [6]: −4%
% Activity ([7]; agonist mode): 5%
% Inhibition ([7]; antagonist mode): −4%
% Inhibition [8]: 2%
% Activity ([9]; agonist mode): 1%
% Inhibition ([9]; antagonist mode): −3%
% Inhibition [10]: −1%
% Inhibition [11]: −3%
% Activity [12]: −2%
% Activity [13]: 1%
% Inhibition [14]: −5%
% Inhibition [15]: −4%
% Activity ([16]; agonist mode): 1%
% Inhibition ([16]; antagonist mode): 1%
% Activity ([17]; agonist mode): 3%
% Inhibition ([17]; antagonist mode): 5%
% Activity ([18]; agonist mode): 1%
% Inhibition ([18]; antagonist mode): −5%
% Inhibition [19]: −2%
% Inhibition [20]: −12%
% Activity ([21]; agonist mode): 1%
% Inhibition ([21]; antagonist mode): −12%
% Inhibition [22]: 3%
% Inhibition [23]: −3%
% Activity ([24]; agonist mode): 2%
% Inhibition ([24]; antagonist mode): −2%
% Activity [25]: −3%
% Activity ([26]; agonist mode): 1%
% Inhibition ([26]; antagonist mode): −2%
% Activity ([27]; agonist mode): 3%
% Inhibition ([27]; antagonist mode): −7%
nuclear receptor agonism [28]: neither that this peptide was agonist for orphan receptors (Table III) or agonist/antagonist for nuclear receptor
nuclear receptor antagonism [29]: neither that this peptide was agonist for orphan receptors (Table III) or agonist/antagonist for nuclear receptor
gene expression [30]: high expression; also recorded: the most upregulation after the treatment with 1 μg/ml
